The record followed here is ChEMBL document CHEMBL1629474, “Massive screening yields novel and selective Trypanosoma cruzi triosephosphate isomerase dimer-interface-irreversible inhibitors with anti-trypanosomal activity” (Eur J Med Chem, 2010).

Activity calls are given as the source filed them. No rule for the calls is given here.

The subject of assay [1] is Trypanosoma cruzi. Description: Antiparasitic activity against Trypanosoma cruzi T2 epimastigotes assessed as growth inhibition at 25 uM after 5 days. It counts as functional. The settings on record: for inhibition of growth at 25 µM: T2, 120 h, read-out: GI. The gist of the method:
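Late-log epimastigotes were grown axenically at 28 °C in BHI-tryptose with 5% fetal calf serum and seeded at 2×10^6/mL in medium containing compound (DMSO stock; final DMSO ≤1%, 1% DMSO control). Growth was read as A590 at day 0 and day 5. Inhibition = {1 − [(Ap − A0p)/(Ac − A0c)]} × 100. Means of two experiments.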

The subject of assay [2] is Trypanosoma cruzi. Description: Antiparasitic activity against Trypanosoma cruzi T2 epimastigotes assessed as growth inhibition. The format is functional. The settings on record: read-out: ID50 (the source's name). The essentials:
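Epimastigotes were cultured at 28 °C in BHI-tryptose plus 5% fetal calf serum and seeded at 2×10^6/mL with increasing compound concentrations (from DMSO stock; final DMSO ≤1%). Growth was followed as A590 against untreated controls. ID50 was the concentration halving absorbance relative to controls. Means of two experiments.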

Assay [3] can be described thus: Selectivity for Trypanosoma cruzi triosephosphate isomerase over human triosephosphate isomerase.
In assay [4] the target is Triosephosphate isomerase, glycosomal (Trypanosoma cruzi) (UniProt P52270). Description: Inhibition of Trypanosoma cruzi triosephosphate isomerase at 100 uM after 2 hrs. The essentials: (§1)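 Recombinant E. coli-expressed enzyme, dialyzed into 100 mM triethanolamine/10 mM EDTA pH 7.4, was incubated with compound (DMSO stock) in 100 mM triethanolamine, 10 mM EDTA, pH 7.4, 10% DMSO at 36 °C for 2 h. An aliquot was then assayed for activity (glyceraldehyde 3-phosphate to dihydroxyacetone phosphate, α-glycerol phosphate dehydrogenase-coupled) with 5 ng enzyme. Irreversible inhibition was scored as loss of activity; means of two experiments.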
Sequence of Triosephosphate isomerase, glycosomal (Trypanosoma cruzi) (P52270 whole entry): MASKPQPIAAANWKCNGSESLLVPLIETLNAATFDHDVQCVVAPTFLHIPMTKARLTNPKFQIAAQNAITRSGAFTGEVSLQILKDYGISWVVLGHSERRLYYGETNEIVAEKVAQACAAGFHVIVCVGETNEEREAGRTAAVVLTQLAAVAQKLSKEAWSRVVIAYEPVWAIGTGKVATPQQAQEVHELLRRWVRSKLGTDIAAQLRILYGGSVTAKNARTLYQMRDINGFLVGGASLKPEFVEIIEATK

The target is the same in assay [5]. The experiment in a line: Inhibition of Trypanosoma cruzi triosephosphate isomerase at 400 uM after 2 hrs. The gist of the method:
as §1

The inhibition is the change of the read-out against control, counted positive when it falls. High values mean strong suppression, low ones little suppression.

On to `c1ccc(-c2nsc(-c3ccccc3)n2)cc1`, for which, in the assay with Trypanosoma cruzi [1], the inhibition of growth at 25 µM is 50%. The IC50 in the assay on Trypanosoma cruzi [2] came to 25 µM. Further, the Ratio in assay [3] is above 4. Also, the inhibition worked out at 45% in assay [4] and 74% in assay [5].

Take `O=C(Cn1ccnc1[N+](=O)[O-])NCc1ccccc1` [BENZNIDAZOLE]: in the assay on Trypanosoma cruzi [1], the result was Active. Besides, the IC50 in the assay with Trypanosoma cruzi [2] stood at 7.4 µM. Further, in assay [3], the Ratio is above 4. The compound also registered an inhibition in assay [5] of 18%.

On to `O=c1cc(-c2ccccc2)oc2ccccc12` [FLAVONE], for which the inhibition of growth at 25 µM in the assay on Trypanosoma cruzi [1] stood at 19.1%. In addition, the IC50 in the assay on Trypanosoma cruzi [2] is above 25 µM. Besides, the Ratio in assay [3] was above 4. Also, the inhibition in assay [4] is 52%; in assay [5], 83%.

As to `CC1=CC(=N/O)/C(=N\O)C=C1`, the inhibition of growth at 25 µM with Trypanosoma cruzi [1] is 50%. Moreover, in the assay on Trypanosoma cruzi [2], the IC50 is 25 µM. The Ratio in assay [3] was above 4. Besides, the inhibition in assay [4] worked out at 49%; in assay [5], 85%.

For `C/C(=C\c1ccc2c(c1)OCO2)[N+](=O)[O-]`, in the assay on Trypanosoma cruzi [1], the inhibition of growth at 25 µM was determined as 100%. Further, the IC50 with Trypanosoma cruzi [2] turned out to be 5.1 µM. In addition, the Ratio in assay [3] is above 4. The inhibition stood at 55% in assay [4] and 74% in assay [5].

`Cc1c(/C=N/NC(N)=S)no[n+]1[O-]`: the inhibition of growth at 25 µM in the assay with Trypanosoma cruzi [1] came to 24.7%. The IC50 with Trypanosoma cruzi [2] was above 25 µM. Further, the Ratio in assay [3] is above 4. Further, the inhibition in assay [4] was determined as 56%; in assay [5], 87%.

As for `C/C(=C\c1cccs1)[N+](=O)[O-]`, the inhibition of growth at 25 µM with Trypanosoma cruzi [1] is 14.6%. For the same compound, the IC50 in the assay with Trypanosoma cruzi [2] was above 25 µM. For the same compound, the Ratio in assay [3] is above 4. Further, the inhibition was determined as 53% in assay [4] and 95% in assay [5].

Turning to `O=C(N/N=C/c1ccc([N+](=O)[O-])o1)Nc1ccc2ccccc2c1`, the outcome in the assay on Trypanosoma cruzi [1] was Active. Moreover, in assay [3], the Ratio is above 4. Besides, the inhibition in assay [4] stood at 32%; in assay [5] it was 100%.

On to `C=CCNC(=S)N/N=C\c1ccccc1OCc1ccc2no[n+]([O-])c2c1`, for which the outcome with Trypanosoma cruzi [1] was Active. For the same compound, the Ratio in assay [3] was above 4. In addition, the inhibition came to 45% in assay [4] and 75% in assay [5].

In the case of `CCCCNC(=O)N/N=C/c1ccc([N+](=O)[O-])o1`, in the assay with Trypanosoma cruzi [1], the result was Active. Also, the Ratio in assay [3] is above 4. In addition, the inhibition was found to be 17% in assay [4] and 0% in assay [5].

On to `CCCCCCN1C(=O)C(=Cc2ccc([N+](=O)[O-])cc2)C(=O)N(CCCCCC)S1(=O)=O`, for which, in the assay on Trypanosoma cruzi [1], the outcome was Active. Also, the Ratio in assay [3] is above 4. In addition, the inhibition came to 26% in assay [4] and 98% in assay [5].

With `NC(=O)N/N=C/c1ccc(OCc2ccc3no[n+]([O-])c3c2)cc1`, in the assay on Trypanosoma cruzi [1], the outcome was Active. Besides, the Ratio in assay [3] is above 4. The results for the inhibition in assay [4] and in assay [5] were 36% and 82%, respectively.

With `O=C1C(=Cc2ccc([N+](=O)[O-])s2)C(=O)N(Cc2ccccc2)S(=O)(=O)N1Cc1ccccc1`, the outcome in the assay with Trypanosoma cruzi [1] was Active. For the same compound, in assay [3], the Ratio is above 4. Moreover, the inhibition is 84% in assay [4] and 77% in assay [5].

Turning to `O=C(N/N=C/c1ccc([N+](=O)[O-])o1)Nc1cccc2ccccc12`, the outcome in the assay on Trypanosoma cruzi [1] was Active. Moreover, the Ratio in assay [3] was above 4. For the same compound, the inhibition in assay [4] is 20%; in assay [5], 82%.

Consider `O=[N+]([O-])c1ccc(/C=C/C=N/NC(=S)Nc2ccccc2)o1`, for which the result in the assay with Trypanosoma cruzi [1] was Active. Besides, in assay [3], the Ratio was above 4. In addition, the inhibition in assay [4] is 75%; in assay [5] it was 100%.

For `O=S(=O)(c1ccccc1)c1no[n+]([O-])c1S(=O)(=O)c1ccccc1`, the result in the assay on Trypanosoma cruzi [1] was Active. In assay [3], the Ratio is above 4. The inhibition was determined as 35% in assay [4] and 93% in assay [5].
